# Shown is part of a subset that was picked to be rich in hits.
# INS-1E ATP HTS – preserves ATP levels in cytokine-treated INS-1E cells | AID 488910 | INS-1E cytokine-induced death, ATP luminescence, 48 h; normalised: neutral wells 0, positive control 100 | 0.1% of 20,000 active | protection from cytokine-induced ATP loss, % at 10 µM;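 active = mean replicate protection from cytokine-induced ATP loss at least 50% and at least 75% of replicates each reaching 50%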
#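 Assay system – rat INS-1E insulinoma cell line · Quantity – 8000 cells per well · Buffer or medium – RPMI without phenol red, 5% FBS · Schedule – 48 h co-treatment, 10 min post-lysis read · Technique – luminescent ATP assay (CellTiter-Glo)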
# A1 apoptosis 2 – blocks A1, raising caspase activity; AID 2465; 24,000 tested, under 10 active; caspase activation, % (no concentration beside the values); MEF A1-2A-BIM cells, caspase-Glo luminescence, 3 h; percent of clofoctol response, DMSO zero; in the data active = caspase activation above about 5.9%
#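 Test system – A1-2A-BIM-expressing MEF cells · Input – 2500 cells/well · Medium – RPMI-1640 growth medium with 10% FBS · Compound dosing – 50 nL pinned compound · Timing – 3 h compound exposure at 37 °C · Technique – Caspase-Glo luminescence (DEVD substrate) · Evaluation – Caspase-3/7 activity from luminescence increase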
# T cruzi intra – intracellular Trypanosoma cruzi inhibition; intracellular Trypanosoma cruzi in host cells, plate reader; activity score (inhibition), % at 5.01 µM; 4.9% of 22,000 active; AID 651903; in the data active = activity score above about 55%;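 note: parasites and compound incubated about four days before reading; 0% = median of neutral control wells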
# Active calls of the source: *; ? = inconclusive; / = not tested or not shown.
SMILES,INS-1E ATP HTS,A1 apoptosis 2,T cruzi intra
C[C@@H]1CN([C@H](C)CO)C(=O)Cc2cc(NC(=O)Cc3ccccc3)ccc2O[C@H]1CN(C)Cc1ccc(-c2ccccc2)cc1,0.5,/,65.2*
COc1ccc(S(=O)(=O)Nc2ccc3c(c2)CC(=O)N([C@@H](C)CO)C[C@@H](C)[C@@H](CN(C)Cc2ccc(-c4ccccc4)cc2)O3)cc1,-31.8,0.4,64.3*
C[C@@H]1CCCCO[C@@H](CN(C)C(=O)Nc2ccc(C(F)(F)F)cc2)[C@@H](C)CN([C@H](C)CO)C(=O)c2cc(NC(=O)Nc3ccc(F)cc3)ccc2O1,-14.2,-1.1,70.7*
COc1cc(O)cc(OC)c1/C=N/NC(=O)CCCCCCC(=O)Nc1ccccc1O,-1.9,-1.9,-14.3
O=C1O[C@H](c2ccccc2)[C@H](c2ccccc2)N2[C@H]1[C@@H](C(=O)NC[C@H](O)c1ccccc1)[C@]1(C(=O)Nc3ccc(C#CCCO)cc31)[C@H]2c1ccccc1OCCO,/,1.1,/
O=C1O[C@H](c2ccccc2)[C@H](c2ccccc2)N2[C@H]1[C@@H](C(=O)NC[C@H](O)c1ccccc1)[C@]1(C(=O)Nc3ccccc31)[C@H]2c1ccc(OCCO)cc1,/,0.4,/
C[C@H](CO)N1C[C@H](C)[C@@H](CN(C)Cc2ccccc2)Oc2ccc(NC(=O)Nc3ccc(C(F)(F)F)cc3)cc2CC1=O,/,0.1,/
C[C@@H]1CCCCO[C@@H](CN(C)Cc2ccc(C(F)(F)F)cc2)[C@@H](C)CN([C@H](C)CO)C(=O)c2cc(NC(=O)Nc3ccc(F)cc3)ccc2O1,-4.1,/,78.9*
C[C@@H]1CN([C@@H](C)CO)C(=O)c2cc(NC(=O)Nc3ccc(C(F)(F)F)cc3)ccc2O[C@H]1CN(C)S(=O)(=O)c1ccc(F)cc1,1.2,-0.2,31.9
C[C@@H]1CN([C@@H](C)CO)C(=O)c2cccc(NC(=O)c3ccncc3)c2O[C@H]1CN(C)Cc1ccccc1,8.0,/,79.3*
O=C(CCCCCCC(=O)Nc1ccccc1O)N/N=C/c1ccccc1OCCO,-3.3,0.3,-3.9
CC(C)=CCC[C@@H](C)C/C=N/NC(=O)CCCCCCC(=O)O,7.2,1.5,-3.1
COCCCNC(=O)[C@@]1(C)c2ccccc2C(=O)N(Cc2cc(C(F)(F)F)cc(C(F)(F)F)c2)[C@H]1c1ccc(CO)cc1,/,0.0,/
CCCC(O)C#Cc1cnc2c(c1)C(=O)N([C@H](C)CO)C[C@H](C)[C@H](CN(C)S(=O)(=O)c1ccc(F)cc1)O2 (stereo not given in full),/,0.1,17.8
C=CCOC(=O)[C@H]1[C@@H]2C(=O)O[C@@H](c3ccccc3)[C@@H](c3ccccc3)N2[C@@H](c2ccc(OCCOC(=O)[C@@H]3C[C@@H]4C(=O)N[C@@H](CC(C)C)C(=O)N4[C@@H]3c3cccc(OCCO)c3)cc2)[C@]12C(=O)Nc1ccc(I)cc12,/,0.5,/
C[C@]12CCC3C4(C=CC5(C=C4C(=O)c4cc6ccccc6s4)C[C@@H](O)CC[C@]35C)C1CC[C@@]2(O)CN1CCC(n2c(=O)[nH]c3ccccc32)CC1 (stereo not given in full),/,-0.9,/
C[C@@H]1CN([C@H](C)CO)C(=O)Cc2cc(NS(=O)(=O)c3ccccc3)ccc2O[C@H]1CN(C)Cc1ccc(C(F)(F)F)cc1,-6.3,-0.2,11.4
C[C@@H]1CN([C@@H](C)CO)C(=O)Cc2cc(NS(=O)(=O)c3ccccc3)ccc2O[C@@H]1CN(C)Cc1ccc(-c2ccccc2)cc1,-26.9,/,58.3*
COC(=O)CCCCCCC(=O)N/N=C/c1cc(OC)ccc1O,9.9,-1.0,-23.9
C[C@@H]1CN([C@H](C)CO)C(=O)Cc2cc(NC(=O)Cc3cn(C)c4ccccc34)ccc2O[C@H]1CN(C)Cc1ccc(C(F)(F)F)cc1,3.0,0.5,63.3*
CNC(=O)C1=C[C@@H](c2csc3ccccc23)C[C@@H](OCc2ccc(CO)cc2)O1,/,-1.1,/
O=C(N/N=C/c1cccs1)c1ccccc1O,-18.0,/,-14.2
C[C@H](CO)N1C[C@H](C)[C@H](CN(C)C(=O)NC2CCCCC2)Oc2ncc(C#Cc3ccccc3)cc2C1=O,/,?,51.8
C[C@H]1CN([C@@H](C)CO)C(=O)c2cccc(NS(=O)(=O)c3ccc(Cl)cc3)c2O[C@@H]1CN(C)Cc1ccc(-c2ccccc2)cc1,-5.5,0.9,36.2
O=C(NO)c1cccc(C(=O)N/N=C/c2ccc(OCCO)cc2)c1,3.2,/,-10.8
SMILES,INS-1E ATP HTS,A1 apoptosis 2,T cruzi intra
COc1ccc(NC(=O)Nc2cccc3c2O[C@@H](CN(C)Cc2ccc(Cl)c(Cl)c2)[C@@H](C)CN([C@H](C)CO)C3=O)cc1,-14.8,/,58.6*
COc1ccc(/C=N/NC(=O)c2ccc(C(=O)NO)cc2)cc1O,/,-1.0,/
C[C@H]1CN([C@@H](C)CO)C(=O)Cc2cc(NC(=O)Nc3cccc4ccccc34)ccc2O[C@@H]1CN(C)Cc1ccc(-c2ccccc2)cc1,-7.1,-0.5,58.1*
C[C@@H]1CN([C@H](C)CO)C(=O)c2cccc(NC(=O)Nc3ccc(C(F)(F)F)cc3)c2O[C@@H]1CN(C)Cc1ccc2c(c1)OCO2,-26.7,0.7,?
C[C@@H]1CN([C@@H](C)CO)C(=O)c2cccc(NC(=O)Nc3ccc(C(F)(F)F)cc3)c2O[C@@H]1CN(C)Cc1ccc(Cl)c(Cl)c1,-31.4,-0.1,79.2*
O=C(N/N=C/c1ccc2ccccc2c1O)c1ccccn1,-107.0,-4.1,61.1*
C[C@@H]1CN([C@@H](C)CO)C(=O)Cc2cc(NS(=O)(=O)c3ccc(F)cc3)ccc2O[C@@H]1CN(C)Cc1ccc(C(F)(F)F)cc1,-40.6,-1.2,?
O=C(N/N=C/c1ccc(O)cc1Br)c1ccccn1,12.4,-11.5,-7.4
C[C@@H]1CN([C@H](C)CO)C(=O)c2cc(NS(=O)(=O)c3ccc(Cl)cc3)ccc2O[C@H]1CN(C)Cc1ccc(C(F)(F)F)cc1,-32.4,1.4,46.6
O=C(CCCCCCC(=O)N/N=C/c1ccccn1)NO,/,1.1,/
O=C(N/N=C/c1ccc(-c2cccc(Cl)c2)o1)c1ccccn1,12.7,-1.4,85.2*
O=C(N/N=C/c1cccc(O)c1)c1ccccn1,-8.8,-10.3,-5.5
O=C(NO)c1cccc(C(=O)N/N=C/c2cccs2)c1,-11.6,-0.1,-5.3
C[C@@H]1CN([C@H](C)CO)C(=O)Cc2cc(NS(=O)(=O)c3ccccc3)ccc2O[C@@H]1CN(C)Cc1ccc(Cl)c(Cl)c1,-65.2,-0.8,65.3*
COc1ccc2nc(Cl)nc(NC3CCCCC3)c2c1,/,-0.4,/
COc1ccc(S(=O)(=O)N(C)C[C@@H]2Oc3ncc(-c4cc5ccccc5o4)cc3C(=O)N([C@H](C)CO)C[C@@H]2C)cc1,-14.6,0.3,47.0
Cc1noc(C)c1S(=O)(=O)Nc1cccc2c1O[C@H](CN(C)Cc1ccc(C(=O)Nc3ccccc3N)cc1)[C@H](C)CN([C@H](C)CO)C2=O,-13.5,/,60.1*
C[C@H]1CN([C@@H](C)CO)C(=O)Cc2cc(N(C)C)ccc2O[C@@H]1CN(C)Cc1ccc(C(=O)Nc2ccccc2N)cc1,5.5,/,70.1*

# Bioassay records deposited in PubChem by Broad Institute.
